Hits are enriched below; roughly 4.8% of the tested compounds scored in any of these assays.
FLuc stim CS: firefly luciferase counter-screen for stimulation assays | activation factor at 10 µM | P08659 | AID 1027 | 200,000 tested, under 10 active | ATPlite luciferase biochemical, luminescence, 10 min; 0 = ATP-free wells, 1 = DMSO control;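 active = luciferase activation factor, scaled between plate controls, of at least 2 with compound at 10 µM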
Target sequence (P08659 whole entry, looked up): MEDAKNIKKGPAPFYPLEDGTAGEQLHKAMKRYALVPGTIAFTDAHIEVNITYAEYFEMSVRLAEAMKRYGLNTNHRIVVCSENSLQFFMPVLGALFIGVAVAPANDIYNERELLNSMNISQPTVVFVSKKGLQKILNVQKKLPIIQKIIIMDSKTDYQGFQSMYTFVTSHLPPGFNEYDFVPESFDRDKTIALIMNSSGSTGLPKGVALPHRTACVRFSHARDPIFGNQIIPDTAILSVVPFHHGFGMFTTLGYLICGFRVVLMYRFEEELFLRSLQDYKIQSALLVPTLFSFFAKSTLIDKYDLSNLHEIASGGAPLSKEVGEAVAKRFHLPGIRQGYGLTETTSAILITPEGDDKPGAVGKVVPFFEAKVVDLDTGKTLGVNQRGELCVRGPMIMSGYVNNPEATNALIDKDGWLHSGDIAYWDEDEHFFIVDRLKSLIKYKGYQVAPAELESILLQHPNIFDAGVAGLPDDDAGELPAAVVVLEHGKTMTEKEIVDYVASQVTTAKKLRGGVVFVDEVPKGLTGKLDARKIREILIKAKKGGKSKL
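Assay system: Luciferase/luciferin detection reagent, cell-free biochemical luciferase assay / Read-out: luciferase activation / Benchmarks: No-ATP low control, compound-free enzyme-plus-ATP high control / Medium: PBS buffer for ATP / Detection: luminescence measurement of luciferase light output / Schedule: 10 min at ambient temperature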
APP transl inh: APP translation inhibition; AID 1285; SH-SY5Y APP 5'UTR-luciferase reporter, luminescence; inhibition, % at 2 µM; actives 0.82% (n = 190,000);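 active = inhibition above a set limit, derived from the sample mean plus 3 SD, cut at about 45% in these data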
STAT1 act: increases IFN-gamma driven STAT1 reporter signal; activation (% of control), % at 5.5 µM; AID 932; NIH 3T3 STAT1-luciferase reporter, luminescence; 100% = IFN-gamma alone, no compound; actives 2.6% (n = 200,000);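 active = activation above the screen-wide mean activation plus 3 SD, cut at about 130% in these data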;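 note: raw ratio to IFN-gamma control signal so 100% means no change and 0% no light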
NF-kB neuron act: compounds increasing NF-kB expression in human neuronal cells; NF-kB reporter expression; hits give high values; actives 1.6% (n = 190,000); AID 1239; fold change at 12.5 µM; in the data active = fold change above about 3.3
FLuc inh counter: Photinus pyralis luciferase inhibition counter-screen; AID 1006; ATPLite firefly luciferase biochemical luminescence, 10 min; inhibition, % at 10 µM; P08659; actives 1.5% (n = 200,000);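 active = inhibition above about 50% when tested at 10 µM, limit read from the data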
APP 5'UTR act: APP 5'UTR luciferase reporter activation. SH-SY5Y APP 5'UTR luciferase reporter, luminescence; zero percent = DMSO vehicle wells. activation, % at 2 µM. actives 1% (n = 190,000);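 active = activation above a set limit, based on mean plus 3 SD of controls, cut at about 140% in these data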
Active calls of the source: *; . = no result shown.

SMILES | FLuc stim CS | APP transl inh | STAT1 act | NF-kB neuron act | FLuc inh counter | APP 5'UTR act
CCOC(=O)C1CCN(Cc2nc3ccc(Cl)cc3n2CCO)CC1 | 1 | -11 | 107 | 1 | -4 | 11
Cc1[nH]c2ccccc2c1/C=N\NC(=O)CNc1ccc2c(c1)OCO2 | 0.9 | -3 | 91 | 1.1 | 6 | 3
N#Cc1c(-c2ccc(Br)cc2)cc(-c2cccnc2)nc1N | 1 | 2 | 100 | 0.92 | -5 | -2
CCC(C)/C(C)=N/NC(=O)c1ccc(CSc2nc3ccccc3s2)cc1 (configuration not stated) | 1 | -46 | 130* | 1.3 | -3 | 46
COc1ccc(CN=C2NN=C(c3ccc(Cl)cc3)CS2)cc1 | 0.9 | -8 | 144* | 2.8 | 6 | 8
Nc1n[nH]c(N)c1N=Nc1ccc(Cl)cc1 | 1 | -30 | 111 | 1.4 | 2 | 30
CCOC(=O)c1sc(NC(=O)c2ccc(C)o2)nc1C | 0.3 | -85 | 123 | 3.2 | 69* | 85
Cc1cccc(NC(NC(=O)c2ccccc2[N+](=O)[O-])C(Cl)(Cl)Cl)c1 (configuration not stated) | 1.1 | 6 | 103 | 0.9 | -8 | -6
CC(C)c1ccc2c(c1)C1Cc3ccccc3C1N2 (configuration not stated) | 1 | -60 | 124 | 0.84 | 2 | 60
c1c2c(cc3sc(N4CCOCC4)nc13)OCCO2 | 0.2 | -81 | 53 | 1 | 84* | 81
CC(=O)Nc1ccc(C(=O)N/N=C/c2cc(Br)cc(Br)c2O)cc1 | 1.1 | 25 | 99 | 1.4 | -5 | -25
Cn1cnnc1SCc1ccc(C(=O)N=Nc2c(O)n(C)c3ccccc23)cc1 | 1 | 4 | 96 | 1.3 | 3 | -3
COc1cccc(-c2cc(C(=O)N3C(C)CCCC3C)no2)c1 (configuration not stated) | 0.9 | -71 | 136* | 3.3* | 14 | 71
CCOc1ccc(Br)cc1S(=O)(=O)Nc1cccc(S(=O)(=O)N(C)c2ccccc2)c1 | 1.1 | 6 | 96 | 1.2 | -5 | -5
COc1cccc(-c2cc(C(=O)Nc3cccnc3)no2)c1 | 0.4 | 17 | 132* | 4.9* | 64* | -17
CC(C)(C)NC(=O)C(c1ccncc1)N(C(=O)C1CSC(=O)C1)c1ccccc1 (configuration not stated) | 1 | 6 | 99 | 1.2 | -5 | -6
COc1ccc(C2C(C#N)=C(C)NC3=C2C(=O)c2ccccc23)cc1 (configuration not stated) | 1.1 | 5 | 95 | 0.85 | -6 | -5
COc1ccc(-c2cc(C(=O)N3CCN(c4ccccn4)CC3)c3ccccc3n2)cc1 | 0.2 | -69 | 108 | 1 | 80* | 69
COc1ccc(-n2c(C)cc(/C=C3\C(=O)NN(c4ccccc4)C3=O)c2C)cc1 | 0.4 | -34 | 104 | 1.5 | 55* | 34
Cn1c(=O)c2c(nc(CN3CCN(CCO)CC3)n2Cc2cccc3ccccc23)n(C)c1=O | 1 | 9 | 105 | 4.3* | -3 | -9
Cn1c(-c2ccc(CN3CCCCC3)o2)nc2ccccc21 | 0.9 | . | 127 | 2.4 | 5 | .
O=C(Nc1ccc2c(c1)OCO2)C1CCCN(c2nc3ccccc3s2)C1 (configuration not stated) | 1 | -9 | 129* | 1.2 | 2 | 9
N/C(=N\OC(=O)COc1ccc(Cl)cc1Br)c1cccnc1 | 0.7 | -87 | 146* | 2.9 | 26 | 87
CC1=C([N+](=O)[O-])C(c2ccccc2)C2=C(N1)c1ccccc1C2=O (configuration not stated) | 1.1 | 57* | 94 | 1.9 | -6 | -57
CC(C)NC(=S)N/N=C/c1ccc2c(c1)OCCO2 | 0.2 | -24 | 104 | 1.8 | 76* | 24
SMILES | FLuc stim CS | APP transl inh | STAT1 act | NF-kB neuron act | FLuc inh counter | APP 5'UTR act
COc1cc(OC)cc(-c2ncc3ccccn23)c1 | 0.8 | 2 | 101 | 1.3 | 19 | -2
COc1ccc(C(=O)Nc2ccc(-c3ccc(NC(=O)c4ccc(OC)cc4)c(OC)c3)cc2OC)cc1 | 1.1 | -18 | 90 | 1 | -6 | 19
Brc1ccc(-c2noc(COc3ccc4c(c3)CCC4)n2)o1 | 1 | -4 | 96 | 1.2 | -1 | 4
Cn1cccc1C(=O)OCc1cc(Cl)cc2c1OCOC2 | 1 | -52 | 145* | 2.2 | -5 | 52
CCSc1cc(N2CCCC2)nc(-c2ccccc2Cl)n1 | 1 | -1 | 97 | 0.98 | -4 | 1
Cc1cc(NC(=O)c2ccc([N+](=O)[O-])o2)ccc1NC(=O)c1ccco1 | 1 | 79* | 101 | 5.1* | 1 | -79
CC(C)(C)c1nnc(NC(=O)c2cccs2)s1 | 0.7 | -68 | 134* | 3.4* | 30 | 68
CC(/C=N/NC(=O)CSc1nnc(SCc2ccccc2)s1)=C\c1ccco1 | 0.9 | -2 | 98 | 1.1 | 12 | 2
N/C(=N\OC(=O)CC1CCCCC1)c1ccccn1 | 0.2 | -53 | 128 | 4.8* | 81* | 53
O=C1CC(c2cccc(Br)c2)c2cc3c(cc2N1)CCC3 (configuration not stated) | 1.1 | 54* | 85 | 0.74 | -5 | -54
OC1CCN(c2c3c(nc4cc(-c5cccc(F)c5)nn24)CCCC3)CC1 | 1 | 5 | 118 | 0.68 | 2 | -5
CC(=O)Nc1cccc(C(=O)N/N=C/c2ccccc2F)c1 | 0.7 | -47 | 143* | 2.7 | 35 | 47
O=C(CCC1CCCCC1)Nc1ccccc1O | 0.9 | -61 | 97 | 6.4* | 9 | 61
O=C(NC(=S)Nc1ncc(Br)cc1Br)c1cncc(Br)c1 | 0.6 | 6 | 104 | 1.3 | 37 | -7
Nc1ccc2oc(-c3cccc(Br)c3)nc2c1 | 0.8 | -17 | 146* | 3 | 25 | 17
CC1=C(C(=O)N2CCOCC2)C(c2ccccc2F)C2=C(CCCC2=O)N1 (configuration not stated) | 1 | -14 | 98 | 1.1 | -4 | 14
CN(C)C(=O)COC(=O)c1ccccc1Nc1ccc(SC(F)F)cc1 | 1 | -19 | 131* | 2.5 | -3 | 19
O=C(N/C=C/c1ccccc1)Nc1ccc(Cl)cc1 | 0.9 | -58 | 141* | 1.3 | 6 | 58
N/C(=N\OC(=O)c1cccnc1)c1ccccc1Cl | 0.6 | -12 | 131* | 1.6 | 40 | 12
Cc1ccc(C(=O)N/C(=C\c2ccc(-c3ccc([N+](=O)[O-])cc3)o2)C(=O)NC2CCS(=O)(=O)C2)cc1 (configuration not stated) | 1 | -37 | 99 | 0.58 | 3 | 37
Cc1cccc(C(=O)O/N=C(\N)c2ccc(Br)cc2)c1 | 0.8 | -31 | 121 | 4* | 25 | 31
CCC(C)NC(=O)CN1C(=O)NC2(CCc3ccccc3C2)C1=O (configuration not stated) | 1 | 0 | 105 | 1.1 | -4 | 0
COc1ccc(NC(=O)Nc2nccs2)cc1 | 0.5 | -53 | 125 | 2.2 | 46 | 53
O=C(Nc1ccc(Cl)cc1)N1CCc2ccccc2C1 | 0.9 | -44 | 139* | 2.9 | 12 | 44
NC(=O)c1oc2ccccc2c1NC(=O)c1ccc(F)cc1 | 1 | 4 | 95 | 0.69 | 2 | -4
Cn1c(N2CCC(C(N)=O)CC2)nc2c1c(=O)n(Cc1ccc(Br)cc1)c(=O)n2C | . | 5 | 100 | . | . | -5
COc1cc(CNc2ncn[nH]2)ccc1OCC(=O)NC(C)(C)C | 1 | -10 | 92 | 0.88 | 0 | 10

Screening results (PubChem)
